Assay outcomes deposited in PubChem by several laboratories.
L929 necroptosis – inhibitors of zVAD-triggered necroptosis, primary screen, L929 cells; L929 zVAD necroptosis rescue, ATP luminescence, 24 h; with zVAD 60 µM; viability rescue, % at 10 µM; 220,000 tested, 0.38% active; AID 1377, 2008;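 active = activation, scaled between plate controls, above about 75%, limit read from the data; inactive = activation under that limit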;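 note: 0% = zVAD with DMSO and 100% = DMSO alone without zVAD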
TNF necrop inh – inhibitors of TNF-alpha triggered necroptosis, primary screen, cell-based, Jurkat FADD-/-, single concentration | Jurkat FADD-/- TNF necroptosis rescue, ATP luminescence, 24 h; 0 = TNF only, 100 = no-TNF cells | activation (protection from cell death), % at 10 µM | 220,000 tested, 0.068% active;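 active = activation, meaning protection from cell death, of at least 50% relative to plate controls; inactive = activation below 50%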;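 note: necroptosis triggered by 40 ng/mL TNF-alpha added together with compound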
STAT1 inh – STAT1 signaling inhibitors, primary screen, cell-based, HTS, luciferase reporter; NIH 3T3 STAT1-luciferase reporter, IFN-gamma, luminescence; inhibition, % at 5.5 µM; 200,000 tested, 0.35% active; AID 920, 2007;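 active = inhibition above a set limit, the mean inhibition across all tested compounds plus 3 SD, cut at about 34% in these data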;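 note: 0% = IFN-gamma with DMSO and 100% = IFN-gamma with 300 µM nifuroxazide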
STAT3 inh – IL-6 driven STAT3 reporter inhibitors, primary screen, U3A cells, luciferase, luminescence, MLSCN library | IL-6 STAT3-luciferase reporter; host cell line lacks STAT1 | inhibition, % at 5.5 µM | 190,000 tested, 0.89% active;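 active = inhibition above the mean inhibition across all screened compounds plus 3 SD, cut at about 44% in these data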;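 note: 0% = DMSO only wells and 100% = 100 µM nifuroxazide control wells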
STAT3 act-1 – IL-6 driven STAT3 reporter potentiators, primary screen, U3A cells, luciferase, luminescence, MLSCN library | IL-6 STAT3-luciferase reporter; 100% = signal with IL-6 EC80 alone | activation (% of control), % at 5.6 µM | 190,000 tested, 0.91% active | AID 871, 2007;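 active = activation above the screen-wide mean of compound activation plus 3 SD, cut at about 130% in these data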;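 note: 0% = background luminescence of wells with medium and substrate only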
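Material: human U3A cells carrying STAT3-luciferase construct. Measured by: reporter luminescence signal. Timing: compound 1 h, then IL-6 6 h at 37 °C.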
STAT3 act-2 – STAT3 reporter potentiators, retest of hits, confirmation, U3A cells, luciferase, luminescence; shares compounds with STAT3 act-1; IL-6 potentiation; U3A cells lack STAT1; 100 means same as IL-6 alone; potentiation (% of control), % at 5.7 µM; 1,200 tested, 64% active; AID 1267, 2008;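 active = percent activation of the STAT3 luciferase reporter above a set limit taken from the earlier primary screen, cut at about 130% in these data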;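 note: 0% = background signal of medium plus substrate and 100% = median of IL-6 with DMSO wells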
NFkB act STAT3ct – NF-kB reporter activators in human cells, counter-screen for STAT3 activator project | NF-kappaB reporter activation | AID 1309, 2008 | activation (% of control), % at 5.7 µM | 1,200 tested, 11% active | shares compounds with STAT3 act-1; in the data active = activation above about 120%;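 note: reporter induced by TNF-alpha stimulation; 100% = median of stimulated DMSO wells and 0% = no signal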
STAT1 act – STAT1 reporter activators, IFN-gamma induced, counter-screen for STAT3 activator project, cell-based, NIH 3T3, luciferase luminescence. shares compounds with STAT3 act-1. AID 1318, 2008. activation (% of control), % at 5.7 µM. NIH 3T3 STAT1-luciferase reporter. 1,200 tested, 13% active;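 active = activation above the solvent-only control well mean plus 3 SD, set per screening run, cut at about 120% in these data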;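 note: 100% = IFN-gamma with DMSO median signal so 100% means no change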
* marks the source's active call; other numbers are inactive results. Shown are actives, neighbours in structure and some others; about 2.1% of the full set was active somewhere.

Results for c1ccc2cc(-c3cc4ccccn4c3)ccc2c1 ?
L929 necroptosis: -1.1; TNF necrop inh: 0.2; STAT1 inh: -21.3; STAT3 inh: -81.2; STAT3 act-1: 176.9*; STAT3 act-2: 93.5; NFkB act STAT3ct: 102.5; STAT1 act: 102.5

What do the screens show for `Cc1cc(C(=O)NC(=S)Nc2ccccc2N2CCCC2)ccc1[N+](=O)[O-]`?
L929 necroptosis: 0.5; TNF necrop inh: -1.9; STAT1 inh: -4.1; STAT3 inh: -13.9; STAT3 act-1: 107.1

How did COc1cc(NS(=O)(=O)c2ccc(N/C=C(\C=O)c3nc4ccccc4o3)cc2)nc(OC)n1 do in these assays?
L929 necroptosis: 3.0; TNF necrop inh: 0.7; STAT1 inh: 7.3; STAT3 inh: -53.9; STAT3 act-1: 147.2*; STAT3 act-2: 135.5*; NFkB act STAT3ct: 103.6; STAT1 act: 95.2

How did Nc1c(Br)cc2oc(-c3ccccc3)nc2c1Br do in these assays?
L929 necroptosis: 0.8; TNF necrop inh: 1.1; STAT1 inh: -13.0; STAT3 inh: -61.7; STAT3 act-1: 145.9*; STAT3 act-2: 181.0*; NFkB act STAT3ct: 123.2*; STAT1 act: 152.3*

Results for COc1ccc2c(c1OC)C(=O)N1c3ccccc3SC21 (centres undefined) ?
L929 necroptosis: -0.1; TNF necrop inh: -0.6; STAT1 inh: -53.3; STAT3 inh: -22.2; STAT3 act-1: 121.5

Results for Cc1ccc2c(c1)c1ncnc(N3CCOCC3)c1n2C ?
L929 necroptosis: 0.5; TNF necrop inh: -6.6; STAT1 inh: 9.0; STAT3 inh: 0.2; STAT3 act-1: 105.3

Results for Cc1cc(C)n(-c2nc(C)nc3c2cnn3-c2ccccc2)n1 ?
L929 necroptosis: 0.3; TNF necrop inh: 1.7; STAT1 inh: -6.3; STAT3 inh: -59.6; STAT3 act-1: 155.3*; STAT3 act-2: 150.7*; NFkB act STAT3ct: 107.5; STAT1 act: 98.8

What do the screens show for `O=C(Nc1ccc(F)cc1)NC1CCN(Cc2ccccc2)CC1`?
L929 necroptosis: 0.9; TNF necrop inh: 0.6; STAT1 inh: 5.3; STAT3 inh: 2.6; STAT3 act-1: 97.7

Results for C=CCOC(=O)C(=O)/C=C/c1coc2ccccc2c1=O ?
L929 necroptosis: 0.5; TNF necrop inh: 0.4; STAT1 inh: 9.5

How did Cc1nc2cc(NS(=O)(=O)c3c(C)c(C)cc(C)c3C)ccc2s1 do in these assays?
L929 necroptosis: -0.4; TNF necrop inh: -1.1; STAT1 inh: 11.4; STAT3 inh: 39.6; STAT3 act-1: 69.0

How did Cn1c(=O)c2c(c3ccccc31)OC(=O)CC2c1cccnc1 (centres undefined) do in these assays?
L929 necroptosis: -1.3; TNF necrop inh: -0.4; STAT1 inh: 1.1; STAT3 inh: -34.1; STAT3 act-1: 136.9*; STAT3 act-2: 98.2; NFkB act STAT3ct: 101.7; STAT1 act: 99.9

Results for Cc1ccc(-c2noc(C3CCCN(C(=O)C4CCCCC4)C3)n2)o1 (centres undefined) ?
L929 necroptosis: -0.3; TNF necrop inh: -1.8; STAT1 inh: 12.9; STAT3 inh: -9.8; STAT3 act-1: 106.7

How did CC(=O)Nc1ccccc1-c1nn[nH]n1 do in these assays?
L929 necroptosis: -0.1; TNF necrop inh: -0.8; STAT1 inh: 9.0; STAT3 inh: -55.8; STAT3 act-1: 150.8*; STAT3 act-2: 141.8*; NFkB act STAT3ct: 111.3; STAT1 act: 100.2

What do the screens show for `CCCNC(=O)c1ccc2c(=O)c(O)c(-c3ccc(OC)cc3)[nH]c2c1`?
L929 necroptosis: 1.7; TNF necrop inh: -1.8

What do the screens show for `O=C(CSc1nnc(CNc2ccc(F)cc2)o1)N1c2ccccc2Sc2ccccc21`?
L929 necroptosis: 0.2; TNF necrop inh: -7.6; STAT1 inh: -1.2; STAT3 inh: 7.8; STAT3 act-1: 97.1

What do the screens show for `O=C(Cn1c(=O)oc2ccccc21)NC(=O)NCc1ccco1`?
L929 necroptosis: 0.0; TNF necrop inh: -0.1; STAT1 inh: 5.8; STAT3 inh: -4.5; STAT3 act-1: 103.7

What do the screens show for `Cc1cc(NC(=O)CN2CCOCC2)n(-c2nc3ccccc3s2)n1`?
L929 necroptosis: 0.1; TNF necrop inh: -9.6; STAT1 inh: 0.7; STAT3 inh: -76.8; STAT3 act-1: 164.8*; STAT3 act-2: 146.1*; NFkB act STAT3ct: 101.8; STAT1 act: 98.6

Results for Cc1nc2sc(C(c3ccccc3)N3CC(C)OC(C)C3)c(O)n2n1 (centres undefined) ?
L929 necroptosis: -0.5; TNF necrop inh: -0.5; STAT1 inh: 7.4; STAT3 inh: 0.5; STAT3 act-1: 101.2

Results for CCOCCCNC(=O)C(NC(=O)Cc1c[nH]c2ccccc12)c1ccccc1 (centres undefined) ?
L929 necroptosis: 3.1; TNF necrop inh: 0.4; STAT1 inh: 10.1; STAT3 inh: -41.8; STAT3 act-1: 144.2*; STAT3 act-2: 135.4*; NFkB act STAT3ct: 103.5; STAT1 act: 97.8

Results for CN(C)S(=O)(=O)c1cccc(C(=O)N(Cc2ccc(F)cc2)Cc2ccco2)c1 ?
L929 necroptosis: 0.1; TNF necrop inh: -1.7; STAT1 inh: 8.2; STAT3 inh: 2.8; STAT3 act-1: 100.8

How did Cc1ccc(-c2nc(N/N=C/c3cccc([N+](=O)[O-])c3)c3ccccc3n2)cc1 do in these assays?
L929 necroptosis: -0.2; TNF necrop inh: -9.9; STAT1 inh: 5.4; STAT3 inh: -4.6; STAT3 act-1: 109.1

Results for O=C(N/N=C\c1cccs1)c1ccccc1-n1cccc1 ?
L929 necroptosis: 2.6; TNF necrop inh: 1.3; STAT1 inh: 2.0; STAT3 inh: -44.2; STAT3 act-1: 137.8*; STAT3 act-2: 148.1*; NFkB act STAT3ct: 104.6; STAT1 act: 96.2

What do the screens show for `Cc1ccc(N/N=C2\CS(=O)(=O)N(C)c3ccsc32)cc1`?
L929 necroptosis: -0.5; TNF necrop inh: 0.3; STAT1 inh: -10.7; STAT3 inh: -49.4; STAT3 act-1: 140.8*; STAT3 act-2: 143.5*; NFkB act STAT3ct: 120.6*; STAT1 act: 119.3

Results for N#C/C(=C\Nc1ccc2cn[nH]c2c1)c1nc(-c2ccc(Cl)cc2)cs1 ?
L929 necroptosis: 7.7; TNF necrop inh: 1.4; STAT1 inh: 8.2; STAT3 inh: -56.4; STAT3 act-1: 147.7*; STAT3 act-2: 114.6; NFkB act STAT3ct: 98.8; STAT1 act: 90.1
